Measured values reported in ChEMBL document CHEMBL1148736, “N-Acylthiadiazolines, a new class of liver X receptor agonists with selectivity for LXRbeta” (J Med Chem, 2007).
Activity calls are given as the source filed them. The calls are words filed in the database; no cut-off is given here.

What was measured:
[1] = target: T1, Vitamin D3 receptor (Homo sapiens) (UniProt P11473); experiment: Activity at VDR by cell based assay; assay type: functional
T1 sequence (whole entry): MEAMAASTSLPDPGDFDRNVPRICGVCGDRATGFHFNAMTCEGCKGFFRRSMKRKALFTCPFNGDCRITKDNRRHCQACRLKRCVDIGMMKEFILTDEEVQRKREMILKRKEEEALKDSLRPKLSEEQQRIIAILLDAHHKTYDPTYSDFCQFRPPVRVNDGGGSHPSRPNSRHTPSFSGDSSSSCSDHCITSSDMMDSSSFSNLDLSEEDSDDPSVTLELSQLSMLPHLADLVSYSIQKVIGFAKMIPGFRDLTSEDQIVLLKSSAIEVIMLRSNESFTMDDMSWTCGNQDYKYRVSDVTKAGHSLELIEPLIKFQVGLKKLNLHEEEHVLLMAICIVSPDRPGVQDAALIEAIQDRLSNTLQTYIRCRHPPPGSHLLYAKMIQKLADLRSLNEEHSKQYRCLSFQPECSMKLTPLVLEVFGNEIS

[2] = target: T2, Oxysterols receptor LXR-alpha (Homo sapiens) (UniProt Q13133); experiment: Displacement of [3H]T-0901317 from GAL-linked human LXRalpha expressed in THP1 cells at 20 uM by SPA relative to GW-3965; assay type: cell-based; settings: THP-1
T2 sequence (whole entry): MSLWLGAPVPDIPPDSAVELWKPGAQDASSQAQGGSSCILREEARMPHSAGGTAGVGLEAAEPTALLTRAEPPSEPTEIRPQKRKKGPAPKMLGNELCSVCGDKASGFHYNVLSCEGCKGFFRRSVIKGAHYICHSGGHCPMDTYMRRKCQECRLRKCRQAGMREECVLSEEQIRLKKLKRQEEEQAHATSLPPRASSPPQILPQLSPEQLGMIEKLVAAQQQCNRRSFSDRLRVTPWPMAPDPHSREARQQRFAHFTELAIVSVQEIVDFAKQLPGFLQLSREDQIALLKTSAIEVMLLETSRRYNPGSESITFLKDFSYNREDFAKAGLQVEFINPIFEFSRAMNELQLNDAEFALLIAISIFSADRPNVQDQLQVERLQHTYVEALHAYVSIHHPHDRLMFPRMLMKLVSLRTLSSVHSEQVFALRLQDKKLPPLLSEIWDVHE
Procedure, shortened: (§1)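 Scintillation proximity displacement with His-tagged hLXRα or hLXRβ LBD (200 ng/well) and 30 nM [3H]T0901317. Beads 0.2 mg/well in phosphate buffer with EDTA, NaCl, DTT, CHAPS, 10% glycerol. 12-point curves from 20 µM; shaken 3 h at room temperature. No-competitor wells = 100% binding; nonspecific binding without protein. Efficacy = maximal displacement relative to reference dual agonist.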

[3] = target: T3, Oxysterols receptor LXR-alpha (Homo sapiens, UniProt Q13133); experiment: Activity at human LXRalpha by Gal4 transactivation assay
T3 sequence (Q13133 whole entry): T2 sequence (whole entry)
Procedure, shortened: (§2)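 GAL4 DBD fused to hLXRα or hLXRβ LBD in pcDNA3, co-transfected into HepG2 with luciferase reporter. Cells in DMEM with 10% lipoprotein-deficient FBS, 7.5 µM lovastatin, 100 µM mevalonic acid. Ligand added 24 h post-transfection as 11-point curves from 10 µM; luciferase read after 16 h. Run in quadruplicate. %E = max fold induction vs max fold induction of reference dual agonist in same experiment.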

[4] = target: T4, Oxysterols receptor LXR-beta (Homo sapiens) (UniProt P55055); experiment: Activity at human LXRbeta by Gal4 transactivation assay relative to GW-3965; procedure, shortened: as §2
T4 sequence (whole entry): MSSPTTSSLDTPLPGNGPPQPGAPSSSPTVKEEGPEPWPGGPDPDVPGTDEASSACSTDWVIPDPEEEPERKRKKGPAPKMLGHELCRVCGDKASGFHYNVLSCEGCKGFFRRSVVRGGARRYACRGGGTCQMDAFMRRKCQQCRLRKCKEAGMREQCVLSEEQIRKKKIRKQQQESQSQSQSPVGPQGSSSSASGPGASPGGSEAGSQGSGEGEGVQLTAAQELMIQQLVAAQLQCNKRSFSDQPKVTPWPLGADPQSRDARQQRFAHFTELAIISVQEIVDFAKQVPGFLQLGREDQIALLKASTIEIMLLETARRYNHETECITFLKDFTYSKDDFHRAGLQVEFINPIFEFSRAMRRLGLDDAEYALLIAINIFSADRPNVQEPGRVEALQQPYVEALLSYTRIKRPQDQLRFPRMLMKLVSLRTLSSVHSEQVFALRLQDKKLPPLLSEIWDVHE

[5] = Half life in C57BL/6 mouse at 20 mg/kg, po; assay type: ADME, organism-based; set-up: dose 20 mg/kg, route oral; settings: in vivo
Procedure, shortened: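 Mouse PK study, IV and PO; compound formulated at 2.5 mg/mL in PEG300/Tween 80 (4:1). IV dose 5 mpk (AUC, Cmax, clearance, Vss); oral dose 20 mpk (AUC, Cmax, bioavailability, t1/2).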

[6] = target: T3, Oxysterols receptor LXR-alpha; experiment: Agonist activity at GAL-linked human LXRalpha expressed in THP1 cells assessed as stimulation of coactivator recruitment by FRET assay; assay type: functional
Procedure, shortened: (§3)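 Cell-free TR-FRET coactivator recruitment: 20 nM His-tagged hLXRα or hLXRβ, 300 nM biotinylated SRC-1 peptide, Eu-anti-His antibody, APC-streptavidin. 12-point curves from 20 µM; 1 h at 37 °C. Duplicate. %E = maximal coactivator recruitment relative to reference dual agonist in same experiment.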

Macrophage = experiment: Induction of ABCA1 gene expression in LXRalpha and LXRbeta deficient mouse macrophages; assay type: functional, cell-based
Procedure, shortened: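 Thioglycollate-elicited peritoneal macrophages from LXR-null mice, plated 24 h. Treated as for THP-1 without PMA: 2% lipoprotein-deficient serum medium, compound in DMSO for 24 h. ABCA1 mRNA by TaqMan qRT-PCR with 36B4 control, fold vs DMSO. Two concentrations used.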

[7] = target: T4, Oxysterols receptor LXR-beta (Homo sapiens); experiment: Displacement of [3H]T-0901317 from GAL-linked human LXRbeta expressed in THP1 cells at 20 uM by SPA relative to GW-3965; assay type: cell-based; settings: THP-1; procedure, shortened: as §1
Hepatocyte = experiment: Induction on FAS gene expression in human primary hepatocytes at 1 uM; assay type: functional, cell-based
Procedure, shortened: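 Primary human hepatocytes treated with 1 µM compound; FAS mRNA measured by TaqMan-based qRT-PCR.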

[8] = target: T4, Oxysterols receptor LXR-beta (Homo sapiens); experiment: Agonist activity at GAL-linked human LXRbeta expressed in THP1 cells assessed as stimulation of co-activator recruitment by FRET assay relative to GW-3965; assay type: functional; procedure, shortened: as §3
HepG2 = experiment: Increase in FAS gene expression in HepG2 cells at 10 uM relative to GW-3965; assay type: functional, Homo sapiens
[9] = target: T2, Oxysterols receptor LXR-alpha (Homo sapiens); experiment: Agonist activity at GAL-linked human LXRalpha expressed in THP1 cells assessed as stimulation of co-activator recruitment by FRET assay relative to GW-3965; assay type: functional; procedure, shortened: as §3
[10] = target: Peroxisome proliferator-activated receptor (Homo sapiens) (UniProt P37231+Q07869+Q03181); experiment: Activity at PPAR by cell based assay

With COc1cccc(C2SC(c3ccc(Cl)cc3)=NN2C(=O)c2c(F)cc(F)cc2F)c1OC (racemic) the Activity [1] was “inactive”, the Efficacy [2] was 52% and the EC50 [3] was 0.608 µM. The Efficacy [4] was 82%, the half-life [5] was 6.7 h and the EC50 [6] was 2.3 µM. For the same compound, the Activity (Macrophage) was “inactive”, the Efficacy [7] was 100% and the Activity (Hepatocyte) was “inactive”. For the same compound, the Efficacy [8] was 99%, the Activity (HepG2) was 33% and the Efficacy [9] was 42%. The Activity [10] was “inactive”.
